What all share (type): functional
The subject of test [1] is Pseudomonas aeruginosa. The test can be described thus: Antibacterial activity against Pseudomonas aeruginosa PAO1 after 18 hrs by microtiter dilution assay. Summed up:
(§1)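 Broth microdilution following CLSI guidelines. An overnight culture was adjusted to 0.5 McFarland in saline, then diluted 1:50 in Mueller-Hinton broth. This inoculum was added in equal volume to 2-fold serial dilutions of agent in MHB and incubated 18 h at 37 °C. MIC was the lowest concentration with no visible growth.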

Test [2] relates to Pseudomonas aeruginosa. Nature of the test: Induction of cytoplasmic membrane depolarization in Pseudomonas aeruginosa PAO1 up to 1200 secs by diSC3-5 staining based fluorescence assay. In a few lines:
(§2)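 Mid-log PAO1 washed in 5 mM HEPES pH 7.4 with 20 mM glucose and resuspended to OD600 0.05. Cells were loaded with 0.2 mM EDTA and 0.4 µM diSC3-5 for 2 h at 37 °C in the dark, then equilibrated with 100 mM KCl for 30 min. Agent was added and fluorescence followed at 622/670 nm; agents tested at 32 µg/mL.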

Test [3] has as its system Pseudomonas aeruginosa. The test can be described thus: Antibacterial activity against multidrug/extremely drug-resistant/colistin-susceptible Pseudomonas aeruginosa isolate 100036 after 18 hrs by microtiter dilution assay. In a few lines:
as §1

Test [4] relates to Staphylococcus aureus. Nature of the test: Antibacterial activity against methicillin resistant Staphylococcus aureus ATCC 33592 after 24 hrs by […] dilution method. As to conditions: ATCC 33592, 24 h.
The subject of test [5] is Escherichia coli. The test can be described thus: Antibacterial activity against amikacin-resistant Escherichia coli isolate CAN-ICU 63074 after 24 hrs by […] dilution method. The following applies: isolate CAN-ICU 63074, 24 h.
Test [6] deals with Pseudomonas aeruginosa. The test can be described thus: Antibacterial activity against multidrug/extremely drug-resistant/colistin-susceptible Pseudomonas aeruginosa isolate P259-96918 after 18 hrs by microtiter dilution assay. Summed up: as §1
The subject of test [7] is Klebsiella pneumoniae. The test can be described thus: Antibacterial activity against Klebsiella pneumoniae ATCC 13883 after 24 hrs by […] dilution method. As to conditions: ATCC 13883, 24 h.
Test [8] relates to Pseudomonas aeruginosa. The test can be described thus: Antibacterial activity against multidrug/extremely drug-resistant/colistin-susceptible Pseudomonas aeruginosa isolate 101885 after 18 hrs by microtiter dilution assay. Summed up: as §1
In test [9] the test system is Pseudomonas aeruginosa. The test can be described thus: Antibacterial activity against gentamicin/tobramycin-resistant Pseudomonas aeruginosa isolate CANWARD-2011 96846 after 24 hrs by […] dilution method. The following applies: isolate CANWARD-2011 96846, 24 h.
The subject of test [10] is Pseudomonas aeruginosa. Nature of the test: Synergistic antibacterial activity against Pseudomonas aeruginosa PAO1 after 18 hrs in presence of minocycline by checkerboard assay. In a few lines:
(§3)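 Checkerboard in MHB: antibiotic diluted along one axis and adjuvant along the other (10 × 7 matrix). Inoculum was a 1:50 dilution in MHB of a 0.5 McFarland saline suspension; incubated 18 h at 37 °C. Each FIC = concentration in the no-growth well divided by the MIC alone; FIC index = sum of both FICs. ≤0.5 synergy, 0.5–4 no interaction, ≥4 antagonism.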

The test system of test [11] is Enterococcus faecium. Nature of the test: Antibacterial activity against Enterococcus faecium ATCC 27270 after 24 hrs by […] dilution method. As to conditions: ATCC 27270, 24 h.
Test [12] has as its system Staphylococcus aureus. The test can be described thus: Antibacterial activity against Staphylococcus aureus ATCC 29213 after 24 hrs by […] dilution method. As to conditions: ATCC 29213, 24 h.
The subject of test [13] is Pseudomonas aeruginosa. Nature of the test: Antibacterial activity against gentamicin-resistant Pseudomonas aeruginosa isolate CAN-ICU 62308 after 24 hrs by […] dilution method. As to conditions: isolate CAN-ICU 62308, 24 h.
For test [14], the system named is Staphylococcus epidermidis. Nature of the test: Antibacterial activity against methicillin-susceptible Staphylococcus epidermidis isolate CANWARD-2008 81388 after 24 hrs by […] dilution method. The following applies: isolate CANWARD-2008 81388, 24 h.
Test [15] has as its system Stenotrophomonas maltophilia. Nature of the test: Antibacterial activity against Stenotrophomonas maltophilia isolate CAN-ICU 62584 after 24 hrs by […] dilution method. The following applies: isolate CAN-ICU 62584, 24 h.
For test [16], the system named is Escherichia coli. Nature of the test: Antibacterial activity against gentamicin/tobramycin/ciprofloxacin-resistant Escherichia coli isolate CANWARD-2011 97615 harboring AAC3-2A after 24 hrs by […] dilution method. As to conditions: isolate CANWARD-2011 97615, 24 h.
Test [17] has as its system Pseudomonas aeruginosa. The test can be described thus: Antibacterial activity against multidrug/extremely drug-resistant/colistin-susceptible Pseudomonas aeruginosa isolate P262-101856 after 18 hrs by microtiter dilution assay. Summed up: as §1
The subject of test [18] is Escherichia coli. The test can be described thus: Antibacterial activity against Escherichia coli ATCC 25922 after 24 hrs by […] dilution method. As to conditions: ATCC 25922, 24 h.
Test [19] concerns Enterococcus faecalis. Nature of the test: Antibacterial activity against Enterococcus faecalis ATCC 29212 after 24 hrs by […] dilution method. The following applies: ATCC 29212, 24 h.
The subject of test [20] is Escherichia coli. Nature of the test: Antibacterial activity against gentamicin-resistant Escherichia coli isolate CAN-ICU 61714 after 24 hrs by […] dilution method. The following applies: isolate CAN-ICU 61714, 24 h.
In test [21] the test system is Pseudomonas aeruginosa. The test can be described thus: Antibacterial activity against multidrug/extremely drug-resistant/colistin-resistant Pseudomonas aeruginosa isolate 101243 after 18 hrs by microtiter dilution assay. Summed up: as §1
Test [22] concerns Streptococcus pneumoniae. The test can be described thus: Antibacterial activity against Streptococcus pneumoniae ATCC 49619 after 24 hrs by […] dilution method. The following applies: ATCC 49619, 24 h.
For test [23], the system named is Pseudomonas aeruginosa. Nature of the test: Antibacterial activity against Pseudomonas aeruginosa PAO1 assessed as ratio of MIC after 25 serial passages to MIC before 25 serial passages by microtiter dilution assay. Summed up:
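Sequential passaging of wild-type PAO1 with single drugs or drug combinations. MIC was tested in MHB for 18 h. Cells from the well at half the MIC were adjusted to 0.5 McFarland in saline, diluted 1:50 in fresh MHB and used for the next MIC test. This was repeated for 25 passages, and the fold change in MIC was plotted against passage number.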

The subject of test [24] is Acinetobacter baumannii. Nature of the test: Antibacterial activity against Acinetobacter baumannii isolate CAN-ICU 63169 after 24 hrs by […] dilution method. As to conditions: isolate CAN-ICU 63169, 24 h.
Test [25] deals with Pseudomonas aeruginosa. Nature of the test: Antibacterial activity against Pseudomonas aeruginosa ATCC 27853 after 24 hrs by […] dilution method. The following applies: ATCC 27853, 24 h.
The subject of test [26] is Pseudomonas aeruginosa. The test can be described thus: Antibacterial activity against multidrug/extremely drug-resistant/colistin-resistant Pseudomonas aeruginosa isolate 91433 after 18 hrs by microtiter dilution assay. In a few lines: as §1
Test [27] relates to Pseudomonas aeruginosa. Nature of the test: Synergistic antibacterial activity against Pseudomonas aeruginosa PAO1 after 18 hrs in presence of rifampicin by checkerboard assay. In a few lines:
as §3

For test [28], the system named is Pseudomonas aeruginosa. The test can be described thus: Antibacterial activity against multidrug/extremely drug-resistant/colistin-susceptible Pseudomonas aeruginosa isolate P264-104354 after 18 hrs by microtiter dilution assay. In a few lines:
as §1

The test system of test [29] is Staphylococcus epidermidis. Nature of the test: Antibacterial activity against methicillin-resistant Staphylococcus epidermidis isolate CAN-ICU 61589 after 24 hrs by […] dilution method. As to conditions: isolate CAN-ICU 61589, 24 h.
Test [30] has as its system Pseudomonas aeruginosa. The test can be described thus: Potentiation of rifampicin-induced antibacterial activity against Pseudomonas aeruginosa PAO1 at 4 ug/ml after 18 hrs by checkerboard assay. Summed up: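 Checkerboard in MHB with a 10 × 7 matrix: antibiotic serially diluted along one axis, adjuvant along the other. Inoculum was a 1:50 dilution of a 0.5 McFarland suspension, incubated 18 h at 37 °C and read on a plate reader. Each FIC is the concentration in a no-growth well divided by the MIC alone; FIC index is their sum, with ≤0.5 taken as synergy.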

For test [31], the system named is Pseudomonas aeruginosa. The test can be described thus: Potentiation of novobiocin-induced antibacterial activity against Pseudomonas aeruginosa PAO1 at 4 ug/ml after 18 hrs by checkerboard assay.
The subject of test [32] is Pseudomonas aeruginosa. Nature of the test: Disruption of proton motive force in Pseudomonas aeruginosa PAO1 cytoplasmic membrane assessed as repression of bacterial swimming motility at sub-MIC after 20 hrs. Summed up:
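Swim plates of 0.3% agar with tryptone 5 g/L and NaCl 2.5 g/L, agent mixed into the medium and plates dried 2 h. PAO1 at 1.0 McFarland in 0.85% saline was point-inoculated at the center, and plates incubated 20 h at 37 °C before swim diameter was imaged.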

Test [33] concerns Pseudomonas aeruginosa. Nature of the test: Induction of cytoplasmic membrane depolarization in Pseudomonas aeruginosa PAO1 up to 300 secs by diSC3-5 staining based fluorescence assay. In a few lines:
as §2

Test [34] has as its system Pseudomonas aeruginosa. The test can be described thus: Induction of outer membrane permeabilization in Pseudomonas aeruginosa PAO1 at 32 ug/ml after 30 mins by CFDASE staining based fluorescence assay. In a few lines: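 Log-phase PAO1 washed in PBS, brought to OD600 0.5 and loaded with 100 µM CFDASE for 30 min at 37 °C, then washed. Cells were exposed to agent for 30 min at 37 °C and supernatant fluorescence read at 488/520 nm. Untreated cells were subtracted; 1% Triton X-100 served as positive control.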

Values after ≈ are worked out from the molar mass of the structure shown. Active and inactive are the calls of the source. No cut-off for these calls is given here.

For `NC[C@H]1O[C@H](O[C@H]2[C@H](O)[C@@H](O[C@H]3O[C@H](CO)[C@@H](O)[C@H](N)[C@H]3O)[C@H](N)C[C@@H]2N)[C@H](N)C[C@@H]1O` [TOBRAMYCIN], the MIC is 0.25 µg/mL (≈ 0.535 µM) in test [1] (PAO1, 18 h); 64 µg/mL (≈ 137 µM) in [3] (isolate 100036, 18 h); at most 0.25 µg/mL in test [4]; 8 µg/mL (≈ 17.1 µM) in test [5]; 128 µg/mL (≈ 274 µM) in [6] (isolate P259-96918, 18 h); at most 0.25 µg/mL in [7]. Moreover, the MIC was 0.25 µg/mL (≈ 0.535 µM) in test [8] (isolate 101885, 18 h); 256 µg/mL (≈ 548 µM) in [9]; 8 µg/mL (≈ 17.1 µM) in test [11]; at most 0.25 µg/mL in test [12]; 16 µg/mL (≈ 34.2 µM) in test [13]; at most 0.25 µg/mL in test [14]. Further, the minimal inhibitory concentration (MIC) in test [15] is over 512 µg/mL; in [16], 128 µg/mL (≈ 274 µM); in test [17] (isolate P262-101856, 18 h) it was 512 µg/mL (≈ 1100 µM); in test [18], 0.5 µg/mL (≈ 1.07 µM); in test [19], 8 µg/mL (≈ 17.1 µM); in test [20], 8 µg/mL (≈ 17.1 µM). The minimum inhibitory concentration (MIC) in test [21] (isolate 101243, 18 h) is 256 µg/mL (≈ 548 µM); in test [22], 2 µg/mL (≈ 4.28 µM); in test [24], 32 µg/mL (≈ 68.4 µM); in test [25], 0.5 µg/mL (≈ 1.07 µM); in test [26] (isolate 91433, 18 h), 8 µg/mL (≈ 17.1 µM); in test [28] (isolate P264-104354, 18 h), 128 µg/mL (≈ 274 µM). Moreover, inhibition of growth in test [29] (MIC) required 1 µg/mL (≈ 2.14 µM). In [2], the Activity result was “Dose-dependent effect”. The outcome in [10] and in test [27] was inactive. Further, the Ratio in [23] is recorded as 256.

Turning to COLISTIN, the MIC is 1 µg/mL in test [1]; 2 µg/mL in test [3]; 0.5 µg/mL in [6]; 0.5 µg/mL in test [8]; 2 µg/mL in test [17]; over 1020 µg/mL in test [21]. The minimal inhibitory concentration (MIC) in [26] and in test [28] was 4 µg/mL each time. Further, the outcome in test [30], in [31], in test [32] and in test [34] was Active. In addition, the Activity entry in test [33] is “Dose-dependent effect”. For the same compound, the Ratio in test [23] was 1024.

The values above are taken from ChEMBL document CHEMBL4014308, “Amphiphilic Tobramycin-Lysine Conjugates Sensitize Multidrug Resistant Gram-Negative Bacteria to Rifampicin and Minocycline” (J Med Chem, 2017).
